Measurements taken from ChEMBL document CHEMBL1152760, “Synthesis and bioevaluation of omega-N-amino analogs of B13” (Bioorg Med Chem, 2009).
pIC50: −log10 of the molar value. The source made the active and inactive calls. The rule behind the calls is not given here.

Tests used:
MCF7 [1] = test: Increase in endogenous C16-ceramide level in human MCF7 cells at 10 uM after 2 hrs by LC/MS analysis relative to control; assay type: functional
Summary of the method: (§1)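 MCF7 cells treated with 10μM compound for 2 h. Endogenous ceramide species and sphingosine were measured in a Bligh & Dyer lipid extract and normalized to phospholipid phosphate (pmol/nmol Pi). Results are given as % of control, each dose in duplicate.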

MCF7 [2] = test: Increase in endogenous C18-ceramide level in human MCF7 cells at 10 uM after 2 hrs by LC/MS analysis relative to control; assay type: functional; summary of the method: as §1
MCF7 [3] = test: Increase in endogenous C24-ceramide level in human MCF7 cells at 10 uM after 2 hrs by LC/MS analysis relative to control; assay type: functional; summary of the method: as §1
MCF7 [4] = test: Increase in endogenous C24:1-ceramide level in human MCF7 cells at 10 uM after 2 hrs by LC/MS analysis relative to control; assay type: functional; summary of the method: as §1
MCF7 [5] = test: Increase in endogenous sphingosine level in human MCF7 cells at 10 uM after 2 hrs by LC/MS analysis relative to control; assay type: functional; summary of the method: as §1
MCF7 [6] = test: Induction of lysosomal destabilization in human MCF7 cells assessed as reduction in stability at 10 uM after 1 to 5 hrs by FACS; assay type: functional
Summary of the method: (§2)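 MCF7 cells seeded at 5 × 10^5 per well overnight, then moved to fresh 2% FBS medium with compound in DMSO or DMSO alone at 37°C for 1 and 5 h. 200nM LysoTracker Red was added for 30 min, and cells were trypsinized, washed and analysed by FACS (564–606nm, ≥10,000 events). A fall in fluorescence indicates a rise in lysosomal pH. Triplicates, reported as % control.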

MCF7 [7] = test: Cytotoxicity against human MCF7 cells after 48 hrs by MTT assay; assay type: functional, cell-based; conditions: for pIC50: MCF7, 48 h
Summary of the method: (§3)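 MCF7 cells (RPMI 1640, 10% FBS) seeded at 5 × 10^3 per well and left overnight to attach. Compounds in DMSO (<0.1%) added at 0.78–100 μM for 48 h (or 72 h), then MTT read-out. Viability is Ad/Ac × 100 against untreated controls, with 5 replicates per dose and two independent experiments. IC50 is the concentration giving 50% growth inhibition.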

[8] = molecular target: T1, Acid ceramidase (Homo sapiens) (UniProt Q13510); test: Inhibition of acid ceramidase in human MCF7 cell lysate at 50 uM by scintillation counting; assay type: cell-free
T1 sequence (whole entry): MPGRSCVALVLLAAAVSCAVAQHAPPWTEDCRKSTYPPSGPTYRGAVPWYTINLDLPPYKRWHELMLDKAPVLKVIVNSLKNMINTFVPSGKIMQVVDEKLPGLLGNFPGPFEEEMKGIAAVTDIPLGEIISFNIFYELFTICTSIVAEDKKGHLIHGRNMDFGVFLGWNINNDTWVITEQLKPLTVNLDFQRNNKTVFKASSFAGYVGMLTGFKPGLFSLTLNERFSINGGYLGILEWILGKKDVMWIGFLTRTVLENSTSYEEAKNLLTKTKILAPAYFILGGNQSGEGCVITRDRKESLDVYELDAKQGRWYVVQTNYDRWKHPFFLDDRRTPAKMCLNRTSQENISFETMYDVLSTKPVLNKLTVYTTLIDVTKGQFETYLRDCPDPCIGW
Summary of the method: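 MCF7 lysate prepared in pH 4.5 acetate buffer (5mM MgCl2, 1mM EDTA, 0.5% Triton X-100) served as the enzyme source. Substrate was [3H]C16-ceramide in Triton/cholate, dried down with compound from ethanol stock. The reaction was run at final pH about 4.2 and 37°C for 1 h, then stopped with Dole's reagent. Released [3H]palmitic acid was counted by scintillation. Duplicates, reported as % control.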

[9] = molecular target: T1, Acid ceramidase (Homo sapiens); test: Inhibition of acid ceramidase in human MCF7 cells at 10 uM after 2 hrs by scintillation counting; assay type: cell-based
Summary of the method: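 MCF7 cells were treated with 10μM compound for 2 h, scraped and lysed in acidic buffer. Acid ceramidase activity in the lysate was assayed with [3H]C16-ceramide at pH about 4.2, 37°C for 1 h, counting released [3H]palmitic acid. Duplicates, reported as % control.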

MCF7 [10] = test: Increase in endogenous C14-ceramide level in human MCF7 cells at 10 uM after 2 hrs by LC/MS analysis relative to control; assay type: functional; summary of the method: as §1
MCF7 [11] = test: Increase in endogenous total ceramide level in human MCF7 cells at 10 uM after 2 hrs by LC/MS analysis relative to control; assay type: functional; summary of the method: as §1
MCF7 [12] = test: Decrease in endogenous sphingosine level in human MCF7 cells at 10 uM after 2 hrs by LC/MS analysis relative to control; assay type: functional; set-up: scale not given: the % may be the effect or the level left; summary of the method: as §1
MCF7 [13] = test: Induction of apoptosis in human MCF7 cells at 5 uM after 24 hrs; assay type: functional, cell-based; conditions: MCF7, 24 h
MCF7 [14] = test: Induction of apoptosis in human MCF7 cells assessed as increase in caspase 3/7 activity at 10 uM after 24 hrs; assay type: functional
Summary of the method: (§4)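 MCF7 cells seeded at 5 × 10^3 per well overnight, then given vehicle or compound at the indicated concentrations. After 8 h and 24 h, caspase 3/7 activity was measured with the Apo-ONE homogeneous kit (fluorescence, ex 485/em 520 nm). Data are mean ±SD.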

MCF7 [15] = test: Cytotoxicity against human MCF7 cells after 72 hrs by MTT assay; assay type: functional, cell-based; conditions: MCF7, 72 h; summary of the method: as §3
MCF7 [16] = test: Induction of lysosomal destabilization in human MCF7 cells assessed as reduction in stability at 10 uM after 1 hr by FACS; assay type: functional; set-up: scale not given: the % may be the effect or the level left; summary of the method: as §2
MCF7 [17] = test: Induction of lysosomal destabilization in human MCF7 cells assessed as reduction in stability at 10 uM after 5 hrs by FACS; assay type: functional, cell-based; summary of the method: as §2
MCF7 [18] = test: Induction of apoptosis in human MCF7 cells assessed as increase in caspase 3/7 activity after 24 hrs; assay type: functional, cell-based; summary of the method: as §4

| Structure (SMILES) | Activity (MCF7 [1]) | Activity (MCF7 [2]) | Activity (MCF7 [3]) | Activity (MCF7 [4]) | Activity (MCF7 [5]) | Activity (MCF7 [6]) | Activity (MCF7 [7]) | pIC50 (MCF7 [7]) | inhibition [8] | Activity [9] | Activity (MCF7 [10]) | Activity (MCF7 [11]) | Activity (MCF7 [12]) | pIC50 (MCF7 [13]) | inhibition [9] | Activity (MCF7 [14]) | pIC50 (MCF7 [15]) | Activity (MCF7 [16]) | Activity (MCF7 [17]) | Activity (MCF7 [18]) |
| --- | --- | --- | --- | --- | --- | --- | --- | --- | --- | --- | --- | --- | --- | --- | --- | --- | --- | --- | --- | --- |
| CCCCCCCCCCCCCC(=O)N[C@H](CO)[C@H](O)c1ccc([N+](=O)[O-])cc1 | 135% | 135% | 135% | 135% | 140% | inactive | Dose-dependent effect | 4.71 | 90% | inactive | 135% |  |  |  |  |  |  |  |  |  |
| NCCCCCCCCCCCC(=O)N[C@H](CO)[C@H](O)c1ccc([N+](=O)[O-])cc1 | 120% |  |  |  |  |  | Dose-dependent effect | 5.19 |  |  | 200% | 98% | 50% |  |  |  |  |  |  |  |
| CCCCCCCCCCCCCCN[C@H](CO)[C@H](O)c1ccc([N+](=O)[O-])cc1.Cl | 200% | 160% |  |  |  | 90% | Dose-dependent effect | 5.37 |  |  | 220% |  | 30% | 5.30 | 35% |  |  |  |  |  |
| CCCCCCCCNCCCCCC(=O)N[C@H](CO)[C@H](O)c1ccc([N+](=O)[O-])cc1 | 120% |  |  |  |  |  | Dose-dependent effect | 4.92 | 5% |  | 200% | 98% | 50% |  |  |  |  |  |  |  |
| CN(C)CCCCCCCCCCCC(=O)N[C@H](CO)[C@H](O)c1ccc([N+](=O)[O-])cc1 | 143% |  |  |  |  |  | Dose-dependent effect | 4.99 | 55% |  | 300% |  | 50% |  | 65% | 175% | 5.14 | 10% | inactive | Dose-dependent effect |
| O=C(CCCCCCCCCCCn1ccnc1)N[C@H](CO)[C@H](O)c1ccc([N+](=O)[O-])cc1 | 120% |  |  |  |  |  | Dose-dependent effect | 4.83 |  |  | 200% | 98% | 50% |  |  |  |  |  |  |  |
| CNCCCCCCCCCCCC(=O)N[C@H](CO)[C@H](O)c1ccc([N+](=O)[O-])cc1 | 120% |  |  |  |  |  | Dose-dependent effect | 4.81 |  |  | 200% | 98% | 50% |  |  |  |  |  |  |  |
| O=C(CCCCCCCCCCCN1CCOCC1)N[C@H](CO)[C@H](O)c1ccc([N+](=O)[O-])cc1 | 120% |  |  |  |  |  | Dose-dependent effect | 4.30 | 5% |  | 200% | 98% | 50% |  |  |  |  |  |  |  |
